Data as given in ChEMBL document CHEMBL2034871, “First-in-class, dual-action, 3,5-disubstituted indole derivatives having human nitric oxide synthase (nNOS) and norepinephrine reuptake inhibitory (NERI) activity for the treatment of neuropathic pain” (J Med Chem, 2012).

Tests used:
Nitric oxide synthase 1 = Nitric oxide synthase 1 (Homo sapiens, UniProt P29475); test: Inhibition of human nNOS expressed in baculovirus-infected insect sf9 cells assessed as conversion of [3H]-L-arginine to [3H]-L-citrulline preincubated for 15 mins with compound measured after 45 mins by scintillation counting
Nitric oxide synthase 3 = target: T1, Nitric oxide synthase 3 (Homo sapiens, UniProt P29474); test: Inhibition of human eNOS expressed in baculovirus-infected insect sf9 cells assessed as conversion of [3H]-L-arginine to [3H]-L-citrulline preincubated for 15 mins with compound measured after 45 mins by scintillation counting
T1 sequence (P29474 whole entry): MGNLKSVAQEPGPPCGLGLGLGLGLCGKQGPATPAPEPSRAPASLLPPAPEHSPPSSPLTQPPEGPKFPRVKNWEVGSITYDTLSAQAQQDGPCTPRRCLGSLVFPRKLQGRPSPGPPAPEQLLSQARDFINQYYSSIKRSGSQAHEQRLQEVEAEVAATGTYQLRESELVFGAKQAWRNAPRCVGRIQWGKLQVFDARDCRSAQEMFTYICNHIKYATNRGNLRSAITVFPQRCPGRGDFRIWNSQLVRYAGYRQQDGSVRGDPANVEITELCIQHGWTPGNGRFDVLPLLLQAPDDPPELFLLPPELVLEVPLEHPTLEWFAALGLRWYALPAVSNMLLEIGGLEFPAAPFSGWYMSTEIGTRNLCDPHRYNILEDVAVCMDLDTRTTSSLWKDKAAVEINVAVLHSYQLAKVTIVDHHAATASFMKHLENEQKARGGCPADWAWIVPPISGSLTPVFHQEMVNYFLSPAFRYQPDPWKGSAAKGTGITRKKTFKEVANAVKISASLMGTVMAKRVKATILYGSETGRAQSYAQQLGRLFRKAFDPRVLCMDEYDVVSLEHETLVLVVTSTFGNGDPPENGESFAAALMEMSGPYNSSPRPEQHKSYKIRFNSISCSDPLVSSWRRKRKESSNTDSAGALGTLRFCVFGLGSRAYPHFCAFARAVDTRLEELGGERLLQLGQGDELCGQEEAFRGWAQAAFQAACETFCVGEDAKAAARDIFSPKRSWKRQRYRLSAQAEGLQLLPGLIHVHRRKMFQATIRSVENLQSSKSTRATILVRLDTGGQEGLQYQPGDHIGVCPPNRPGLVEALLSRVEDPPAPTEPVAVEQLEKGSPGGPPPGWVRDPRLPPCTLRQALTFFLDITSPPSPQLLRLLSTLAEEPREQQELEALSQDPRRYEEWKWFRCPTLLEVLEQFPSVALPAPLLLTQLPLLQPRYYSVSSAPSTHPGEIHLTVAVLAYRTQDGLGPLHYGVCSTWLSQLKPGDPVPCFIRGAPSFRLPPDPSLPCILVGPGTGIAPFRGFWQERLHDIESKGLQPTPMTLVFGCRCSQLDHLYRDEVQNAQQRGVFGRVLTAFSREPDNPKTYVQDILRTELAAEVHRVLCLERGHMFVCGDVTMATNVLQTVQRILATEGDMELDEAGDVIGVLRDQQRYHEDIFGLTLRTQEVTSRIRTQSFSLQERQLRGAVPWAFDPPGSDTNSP

[1] = target: Nitric oxide synthase, inducible (Homo sapiens, UniProt P35228); test: Inhibition of human iNOS expressed in baculovirus-infected insect sf9 cells assessed as conversion of [3H]-L-arginine to [3H]-L-citrulline preincubated for 15 mins with compound measured after 45 mins by scintillation counting
Homo sapiens = species on record: Homo sapiens; test: Selectivity ratio of IC50 for human eNOS to IC50 for human nNOS
Method in brief: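 Recombinant human nNOS and eNOS made in baculovirus-infected Sf9 cells. Buffer: 40 mM HEPES pH 7.4 with 2.4 mM CaCl2, 1 mM MgCl2, 1 mg/mL BSA, 1 mM EDTA, 1 mM DTT, 1 μM FMN/FAD, 10 μM BH4, 1 mM NADPH and 1.2 μM CaM. Compound preincubated 15 min at RT. Started with 24 μM L-arginine plus [3H]arginine. [3H]citrulline separated on DOWEX and counted; background from L-NMMA control; duplicates.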

[2] = target: Sodium-dependent noradrenaline transporter (Homo sapiens, UniProt P23975); test: Displacement of [3H]nisoxetine from human NET expressed in CHO cells after 120 mins by scintillation counting; assay type: cell-based
Method in brief: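 Membranes from hNET-transfected CHO cells (20 μg protein) incubated 120 min at 4 °C with 1 nM [3H]nisoxetine in 50 mM Tris-HCl pH 7.4, 120 mM NaCl, 5 mM KCl. Nonspecific binding defined with 1 μM desipramine. Filtered on PEI-soaked GF/B and counted.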

Cytochrome P450 3A4 = Cytochrome P450 3A4 (Homo sapiens, UniProt P08684); test: Inhibition of CYP3A4; assay type: ADME
Cytochrome P450 1A2 = target: T2, Cytochrome P450 1A2 (Homo sapiens, UniProt P05177); test: Inhibition of CYP1A2; assay type: ADME; conditions: read-out: IC50
T2 sequence (P05177 whole entry): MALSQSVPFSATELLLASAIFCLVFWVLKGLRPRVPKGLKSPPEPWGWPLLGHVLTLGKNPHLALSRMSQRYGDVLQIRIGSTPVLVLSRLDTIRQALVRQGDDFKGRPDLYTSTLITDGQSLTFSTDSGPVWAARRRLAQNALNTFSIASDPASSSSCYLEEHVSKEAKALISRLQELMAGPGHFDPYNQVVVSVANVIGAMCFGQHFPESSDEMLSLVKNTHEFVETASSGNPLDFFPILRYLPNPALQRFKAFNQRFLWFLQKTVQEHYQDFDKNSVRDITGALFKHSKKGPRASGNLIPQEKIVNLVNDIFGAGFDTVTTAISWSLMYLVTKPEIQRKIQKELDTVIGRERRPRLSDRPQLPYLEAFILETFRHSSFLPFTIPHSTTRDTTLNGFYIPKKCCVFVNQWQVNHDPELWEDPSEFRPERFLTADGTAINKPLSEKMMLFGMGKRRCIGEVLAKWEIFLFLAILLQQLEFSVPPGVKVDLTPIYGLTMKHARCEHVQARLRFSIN

Cytochrome P450 2C9 = Cytochrome P450 2C9 (Homo sapiens, UniProt P11712); test: Inhibition of CYP2C9; assay type: ADME; conditions: read-out: IC50
Cytochrome P450 2C19 = Cytochrome P450 2C19 (Homo sapiens, UniProt P33261); test: Inhibition of CYP2C19; assay type: ADME
Cytochrome P450 2D6 = Cytochrome P450 2D6 (Homo sapiens, UniProt P10635); test: Inhibition of CYP2D6; assay type: ADME

Chain of Sodium-dependent noradrenaline transporter (P23975 whole entry): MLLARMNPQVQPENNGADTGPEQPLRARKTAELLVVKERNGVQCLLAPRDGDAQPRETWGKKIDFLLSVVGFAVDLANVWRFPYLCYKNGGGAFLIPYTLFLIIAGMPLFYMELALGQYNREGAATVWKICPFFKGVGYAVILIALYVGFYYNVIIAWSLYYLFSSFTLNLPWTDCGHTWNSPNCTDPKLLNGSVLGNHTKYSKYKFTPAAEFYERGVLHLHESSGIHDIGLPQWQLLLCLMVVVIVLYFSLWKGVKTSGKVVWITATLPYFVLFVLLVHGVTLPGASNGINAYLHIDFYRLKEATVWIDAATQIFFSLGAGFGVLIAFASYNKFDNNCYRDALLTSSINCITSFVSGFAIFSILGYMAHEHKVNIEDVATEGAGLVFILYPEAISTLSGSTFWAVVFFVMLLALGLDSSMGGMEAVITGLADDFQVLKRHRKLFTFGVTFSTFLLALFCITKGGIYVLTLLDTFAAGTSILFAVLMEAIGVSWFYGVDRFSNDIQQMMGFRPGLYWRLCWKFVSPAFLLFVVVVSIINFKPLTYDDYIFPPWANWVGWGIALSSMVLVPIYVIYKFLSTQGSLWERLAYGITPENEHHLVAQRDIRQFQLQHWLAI
Chain of Nitric oxide synthase 1 (P29475 whole entry): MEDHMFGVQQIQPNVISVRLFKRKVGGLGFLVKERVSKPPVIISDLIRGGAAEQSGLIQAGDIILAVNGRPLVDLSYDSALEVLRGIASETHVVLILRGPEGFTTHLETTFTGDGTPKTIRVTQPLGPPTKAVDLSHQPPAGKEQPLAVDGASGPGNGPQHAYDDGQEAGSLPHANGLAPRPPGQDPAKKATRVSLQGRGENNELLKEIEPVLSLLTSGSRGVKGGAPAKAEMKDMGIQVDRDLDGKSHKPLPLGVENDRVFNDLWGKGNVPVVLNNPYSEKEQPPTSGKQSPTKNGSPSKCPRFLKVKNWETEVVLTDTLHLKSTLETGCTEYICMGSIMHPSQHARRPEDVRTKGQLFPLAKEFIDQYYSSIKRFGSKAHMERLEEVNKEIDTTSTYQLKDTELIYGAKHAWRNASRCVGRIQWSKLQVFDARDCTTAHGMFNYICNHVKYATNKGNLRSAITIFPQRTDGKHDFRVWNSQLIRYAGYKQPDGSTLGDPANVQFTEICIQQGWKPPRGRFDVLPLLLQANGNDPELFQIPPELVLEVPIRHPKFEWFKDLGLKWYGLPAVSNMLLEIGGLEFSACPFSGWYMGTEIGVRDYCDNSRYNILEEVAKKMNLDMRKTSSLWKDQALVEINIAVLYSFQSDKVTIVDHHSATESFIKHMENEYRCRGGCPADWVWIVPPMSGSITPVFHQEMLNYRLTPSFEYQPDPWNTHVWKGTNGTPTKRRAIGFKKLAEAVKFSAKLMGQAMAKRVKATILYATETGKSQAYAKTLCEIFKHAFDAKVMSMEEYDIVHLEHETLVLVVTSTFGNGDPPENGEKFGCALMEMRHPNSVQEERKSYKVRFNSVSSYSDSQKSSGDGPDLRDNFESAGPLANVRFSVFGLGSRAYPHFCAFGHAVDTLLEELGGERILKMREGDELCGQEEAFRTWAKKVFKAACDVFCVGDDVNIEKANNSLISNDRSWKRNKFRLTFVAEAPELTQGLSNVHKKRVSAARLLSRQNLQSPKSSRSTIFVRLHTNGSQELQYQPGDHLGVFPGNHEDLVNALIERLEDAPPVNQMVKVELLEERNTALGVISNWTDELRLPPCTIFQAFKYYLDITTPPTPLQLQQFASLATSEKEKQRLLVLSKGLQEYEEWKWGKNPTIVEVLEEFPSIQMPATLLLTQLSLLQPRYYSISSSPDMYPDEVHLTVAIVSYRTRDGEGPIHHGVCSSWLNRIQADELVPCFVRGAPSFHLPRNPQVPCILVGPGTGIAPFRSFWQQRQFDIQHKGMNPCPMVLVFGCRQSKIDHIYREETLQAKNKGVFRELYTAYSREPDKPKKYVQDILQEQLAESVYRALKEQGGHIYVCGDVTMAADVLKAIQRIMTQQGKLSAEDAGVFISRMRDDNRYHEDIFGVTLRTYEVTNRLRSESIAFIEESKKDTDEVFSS
Chain of Nitric oxide synthase, inducible (P35228 whole entry): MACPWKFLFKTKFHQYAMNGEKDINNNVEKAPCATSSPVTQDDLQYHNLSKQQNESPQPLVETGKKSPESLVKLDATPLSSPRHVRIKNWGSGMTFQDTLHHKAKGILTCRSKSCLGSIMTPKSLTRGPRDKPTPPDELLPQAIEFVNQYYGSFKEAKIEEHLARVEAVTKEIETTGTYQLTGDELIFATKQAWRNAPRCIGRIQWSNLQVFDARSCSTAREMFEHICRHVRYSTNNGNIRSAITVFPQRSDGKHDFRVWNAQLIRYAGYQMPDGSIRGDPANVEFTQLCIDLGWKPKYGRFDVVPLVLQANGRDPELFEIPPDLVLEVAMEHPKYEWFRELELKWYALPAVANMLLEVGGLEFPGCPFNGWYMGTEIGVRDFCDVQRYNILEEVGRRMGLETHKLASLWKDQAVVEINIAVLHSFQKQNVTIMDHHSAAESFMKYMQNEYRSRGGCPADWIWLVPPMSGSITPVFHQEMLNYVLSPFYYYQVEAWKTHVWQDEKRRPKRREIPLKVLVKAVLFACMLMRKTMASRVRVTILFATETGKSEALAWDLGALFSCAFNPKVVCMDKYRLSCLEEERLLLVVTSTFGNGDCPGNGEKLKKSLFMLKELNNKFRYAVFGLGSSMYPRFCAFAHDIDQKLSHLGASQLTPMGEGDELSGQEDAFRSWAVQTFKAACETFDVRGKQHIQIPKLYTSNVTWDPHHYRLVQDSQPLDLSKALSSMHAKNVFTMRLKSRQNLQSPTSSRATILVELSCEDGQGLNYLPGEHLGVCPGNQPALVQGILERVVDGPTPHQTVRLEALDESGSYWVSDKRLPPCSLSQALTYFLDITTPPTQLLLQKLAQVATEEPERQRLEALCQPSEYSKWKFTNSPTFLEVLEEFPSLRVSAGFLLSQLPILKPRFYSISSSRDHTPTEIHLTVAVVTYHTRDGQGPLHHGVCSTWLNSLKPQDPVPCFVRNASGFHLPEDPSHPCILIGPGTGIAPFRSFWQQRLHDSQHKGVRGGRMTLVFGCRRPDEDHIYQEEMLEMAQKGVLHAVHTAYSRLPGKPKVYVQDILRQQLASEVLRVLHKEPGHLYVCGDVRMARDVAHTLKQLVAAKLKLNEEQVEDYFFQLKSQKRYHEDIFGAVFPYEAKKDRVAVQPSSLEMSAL
Chain of Cytochrome P450 3A4 (P08684 whole entry): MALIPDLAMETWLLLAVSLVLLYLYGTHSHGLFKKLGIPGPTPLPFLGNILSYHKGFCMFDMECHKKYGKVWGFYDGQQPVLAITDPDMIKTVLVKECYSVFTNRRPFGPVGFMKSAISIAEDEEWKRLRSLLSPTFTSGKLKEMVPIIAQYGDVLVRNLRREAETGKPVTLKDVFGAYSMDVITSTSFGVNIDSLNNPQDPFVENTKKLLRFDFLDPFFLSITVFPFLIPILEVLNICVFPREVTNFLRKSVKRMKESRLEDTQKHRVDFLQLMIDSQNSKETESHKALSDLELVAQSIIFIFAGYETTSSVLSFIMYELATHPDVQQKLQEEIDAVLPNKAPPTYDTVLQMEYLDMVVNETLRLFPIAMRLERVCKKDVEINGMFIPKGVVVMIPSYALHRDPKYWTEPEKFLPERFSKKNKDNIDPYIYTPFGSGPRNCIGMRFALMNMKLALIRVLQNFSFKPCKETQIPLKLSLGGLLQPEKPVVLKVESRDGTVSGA
Chain of Cytochrome P450 2C9 (P11712 whole entry): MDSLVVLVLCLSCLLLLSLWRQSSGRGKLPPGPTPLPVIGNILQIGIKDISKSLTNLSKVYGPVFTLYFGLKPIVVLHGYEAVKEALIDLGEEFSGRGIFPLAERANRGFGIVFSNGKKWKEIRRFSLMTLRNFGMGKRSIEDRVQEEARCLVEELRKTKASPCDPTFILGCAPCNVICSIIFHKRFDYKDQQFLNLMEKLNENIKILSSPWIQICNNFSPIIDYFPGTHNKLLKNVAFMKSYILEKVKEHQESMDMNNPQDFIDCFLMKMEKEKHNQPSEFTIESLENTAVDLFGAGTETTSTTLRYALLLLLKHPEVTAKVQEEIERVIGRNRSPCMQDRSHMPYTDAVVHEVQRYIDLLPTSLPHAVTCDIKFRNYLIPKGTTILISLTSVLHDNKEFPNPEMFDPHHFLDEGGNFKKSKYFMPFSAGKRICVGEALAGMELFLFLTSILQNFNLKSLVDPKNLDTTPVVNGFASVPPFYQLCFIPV
Chain of Cytochrome P450 2C19 (P33261 whole entry): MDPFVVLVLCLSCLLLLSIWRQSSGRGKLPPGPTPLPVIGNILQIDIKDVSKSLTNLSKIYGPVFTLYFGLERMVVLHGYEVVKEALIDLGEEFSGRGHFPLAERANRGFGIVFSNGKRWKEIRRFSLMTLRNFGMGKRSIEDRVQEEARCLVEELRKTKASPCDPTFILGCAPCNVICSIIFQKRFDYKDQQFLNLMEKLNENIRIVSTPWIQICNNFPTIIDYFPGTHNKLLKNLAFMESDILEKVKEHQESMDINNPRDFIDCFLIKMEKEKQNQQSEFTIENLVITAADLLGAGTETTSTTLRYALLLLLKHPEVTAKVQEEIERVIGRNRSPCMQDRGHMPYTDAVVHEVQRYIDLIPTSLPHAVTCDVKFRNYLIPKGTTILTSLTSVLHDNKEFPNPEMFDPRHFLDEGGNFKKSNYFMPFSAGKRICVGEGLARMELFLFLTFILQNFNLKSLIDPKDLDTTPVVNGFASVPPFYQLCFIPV

IC50 [1] [µM] | Ratio IC50 (Homo sapiens) | IC50 [2] [µM] | Compound | further results
149 | 63 | 2.2 | CN(C)[C@H]1CC[C@H](c2c[nH]c3ccc(NC(=N)c4cccs4)cc32)CC1 | IC50 (Nitric oxide synthase 1): 4.52 µM; IC50 (Nitric oxide synthase 3): 284 µM
26.5 | 51 | 0.16 | CN(C)[C@H]1CC[C@@H](c2c[nH]c3ccc(NC(=N)c4cccs4)cc32)CC1 | IC50 (Nitric oxide synthase 1): 0.35 µM; IC50 (Nitric oxide synthase 3): 17.5 µM
[…] |  |  | CN[C@H]1CC[C@@H](c2c[nH]c3ccc(NC(=N)c4cccs4)cc32)CC1 | IC50 (Cytochrome P450 3A4): 57.3 µM
493 |  |  | CCN[C@H]1CC[C@@H](c2c[nH]c3ccc(NC(=N)c4cccs4)cc32)CC1 | IC50 (Cytochrome P450 1A2): > 100 µM; IC50 (Cytochrome P450 2C9): 21.5 µM; IC50 (Cytochrome P450 2C19): 23.4 µM; IC50 (Cytochrome P450 2D6): 0.927 µM
155 |  |  | CCN[C@H]1CC[C@H](c2c[nH]c3ccc(NC(=N)c4cccs4)cc32)CC1 | 
24 |  |  | CN(C)C1CC=C(c2c[nH]c3ccc(NC(=N)c4cccs4)cc23)CC1 (racemic) | 
19.2 |  | 1.7 | CCN[C@H]1CCC[C@@H](c2c[nH]c3ccc(NC(=N)c4cccs4)cc23)C1 (racemic) | 
54.2 |  | 0.76 | CCN[C@H]1CCC[C@H](c2c[nH]c3ccc(NC(=N)c4cccs4)cc23)C1 (racemic) | 
 | 28 |  | CCNC1CC=C(c2c[nH]c3ccc(NC(=N)c4cccs4)cc23)CC1 (racemic) | 
 | 17 |  | CN(C)C1CC=C(c2c[nH]c3ccc(/N=C(\N)c4cccs4)cc23)CC1 (racemic) | 
 | 19 |  | CNC1CC=C(c2c[nH]c3ccc(/N=C(\N)c4cccs4)cc23)CC1 (racemic) | 
 |  |  | CN(C)C1CC=C(c2c[nH]c3ccc(NC(=N)c4cccs4)cc23)CC1 (single isomer, unassigned; (+)) | IC50 (Nitric oxide synthase 1): 0.84 µM
 | 114 |  | CN(C)C1CC=C(c2c[nH]c3ccc(/N=C(\N)c4cccs4)cc23)CC1 (single isomer, unassigned; (+)) | 
 |  |  | CN(C)C1CC=C(c2c[nH]c3ccc(NC(=N)c4cccs4)cc23)CC1 (single isomer, unassigned; (-)) | IC50 (Nitric oxide synthase 1): 0.86 µM
 | 54 |  | CN(C)C1CC=C(c2c[nH]c3ccc(/N=C(\N)c4cccs4)cc23)CC1 (single isomer, unassigned; (-)) | 

Compound | IC50 [1] [µM] | Ratio IC50 (Homo sapiens) | IC50 [2] [µM] | further results
CN[C@H]1CCC[C@@H](c2c[nH]c3ccc(NC(=N)c4cccs4)cc23)C1 (racemic) | 54.1 |  | 2.4 | IC50 (Nitric oxide synthase 3): 77.6 µM
CN[C@H]1CCC[C@H](c2c[nH]c3ccc(NC(=N)c4cccs4)cc23)C1 (racemic) | 14.5 |  | 0.88 | IC50 (Nitric oxide synthase 3): 7.76 µM
CNC1CCCC(c2c[nH]c3ccc(NC(=N)c4cccs4)cc23)C1 (single isomer, unassigned; (-)) | 70 |  |  | 
